From ChEMBL document CHEMBL1157731, “Novel KCNQ2/Q3 agonists as potential therapeutics for epilepsy and neuropathic pain” (J Med Chem, 2010)

Experiments:
[1] = Displacement of radioligand from GABAB receptor at 10 uM
[2] = target: Substance-P receptor (Homo sapiens) (UniProt P25103); test: Displacement of [125I]BH-SP from NK1 receptor in human U373MG cells at 10 uM; type: cell-based; settings: U-373MG ATCC
[3] = target: T1, Adenosine receptor A1 (Homo sapiens) (UniProt P30542); test: Displacement of [3H]CCPA from human recombinant adenosine A1 receptor expressed in CHO cells at 10 uM; type: cell-based
T1 sequence (whole entry): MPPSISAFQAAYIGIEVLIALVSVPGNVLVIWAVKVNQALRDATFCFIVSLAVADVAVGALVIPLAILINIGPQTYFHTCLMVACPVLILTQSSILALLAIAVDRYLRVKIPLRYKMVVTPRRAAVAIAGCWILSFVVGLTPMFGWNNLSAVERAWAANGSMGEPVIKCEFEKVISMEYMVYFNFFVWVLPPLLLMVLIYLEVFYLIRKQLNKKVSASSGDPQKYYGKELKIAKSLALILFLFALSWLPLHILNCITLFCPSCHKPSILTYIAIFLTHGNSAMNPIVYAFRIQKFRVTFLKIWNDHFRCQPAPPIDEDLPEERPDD

[4] = target: Adenosine receptor A2a (Homo sapiens) (UniProt P29274); test: Displacement of [3H]CGS21680 from human recombinant adenosine A2A receptor expressed in HEK293 cells at 10 uM; type: cell-based
Adenosine receptor A2a (Homo sapiens), sequence (P29274 whole entry): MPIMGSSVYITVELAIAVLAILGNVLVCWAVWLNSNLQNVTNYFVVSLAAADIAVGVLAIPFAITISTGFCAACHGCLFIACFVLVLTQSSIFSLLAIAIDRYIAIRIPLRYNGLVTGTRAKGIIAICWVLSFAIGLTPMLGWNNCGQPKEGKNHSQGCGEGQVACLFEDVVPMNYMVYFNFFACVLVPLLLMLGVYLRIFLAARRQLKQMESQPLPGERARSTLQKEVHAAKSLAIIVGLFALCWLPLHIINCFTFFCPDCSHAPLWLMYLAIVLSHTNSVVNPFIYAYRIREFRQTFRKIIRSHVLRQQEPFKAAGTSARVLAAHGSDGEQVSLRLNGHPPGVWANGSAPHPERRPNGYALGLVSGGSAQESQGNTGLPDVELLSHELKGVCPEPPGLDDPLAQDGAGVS

[5] = Displacement of radioligand from opiate receptor at 10 uM
[6] = target: Voltage-gated potassium channel, KQT; KCNQ2(Kv7.2)/KCNQ3(Kv7.3) (Homo sapiens, UniProt O43525+O43526); test: Activation of KCNQ2/KCNQ3 expressed in CHO cells by isotopic efflux assay; type: cell-based
Voltage-gated potassium channel, KQT; KCNQ2(Kv7.2)/KCNQ3(Kv7.3), sequence (O43526 whole entry): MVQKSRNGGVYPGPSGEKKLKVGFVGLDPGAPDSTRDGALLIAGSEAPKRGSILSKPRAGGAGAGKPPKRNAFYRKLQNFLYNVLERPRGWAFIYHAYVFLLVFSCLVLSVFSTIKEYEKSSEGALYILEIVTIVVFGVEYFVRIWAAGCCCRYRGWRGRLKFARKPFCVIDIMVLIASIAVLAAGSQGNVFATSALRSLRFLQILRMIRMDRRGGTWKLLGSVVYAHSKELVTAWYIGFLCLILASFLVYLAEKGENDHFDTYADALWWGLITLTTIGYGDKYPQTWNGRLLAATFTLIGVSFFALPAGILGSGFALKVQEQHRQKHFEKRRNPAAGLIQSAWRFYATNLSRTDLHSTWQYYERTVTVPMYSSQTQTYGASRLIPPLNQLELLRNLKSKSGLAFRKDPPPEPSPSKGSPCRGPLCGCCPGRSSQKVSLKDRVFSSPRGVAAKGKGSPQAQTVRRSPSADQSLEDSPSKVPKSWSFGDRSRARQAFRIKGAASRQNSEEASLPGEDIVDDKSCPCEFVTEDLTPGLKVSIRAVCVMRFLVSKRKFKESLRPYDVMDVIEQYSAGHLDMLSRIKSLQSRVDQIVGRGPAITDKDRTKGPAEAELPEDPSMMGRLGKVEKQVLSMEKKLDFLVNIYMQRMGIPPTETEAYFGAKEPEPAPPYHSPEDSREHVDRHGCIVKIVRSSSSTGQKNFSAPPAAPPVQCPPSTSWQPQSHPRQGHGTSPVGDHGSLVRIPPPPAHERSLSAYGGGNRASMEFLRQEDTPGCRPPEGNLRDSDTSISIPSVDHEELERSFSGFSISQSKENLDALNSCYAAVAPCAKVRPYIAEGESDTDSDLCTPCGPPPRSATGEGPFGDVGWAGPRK
Voltage-gated potassium channel, KQT; KCNQ2(Kv7.2)/KCNQ3(Kv7.3), sequence (O43525 whole entry): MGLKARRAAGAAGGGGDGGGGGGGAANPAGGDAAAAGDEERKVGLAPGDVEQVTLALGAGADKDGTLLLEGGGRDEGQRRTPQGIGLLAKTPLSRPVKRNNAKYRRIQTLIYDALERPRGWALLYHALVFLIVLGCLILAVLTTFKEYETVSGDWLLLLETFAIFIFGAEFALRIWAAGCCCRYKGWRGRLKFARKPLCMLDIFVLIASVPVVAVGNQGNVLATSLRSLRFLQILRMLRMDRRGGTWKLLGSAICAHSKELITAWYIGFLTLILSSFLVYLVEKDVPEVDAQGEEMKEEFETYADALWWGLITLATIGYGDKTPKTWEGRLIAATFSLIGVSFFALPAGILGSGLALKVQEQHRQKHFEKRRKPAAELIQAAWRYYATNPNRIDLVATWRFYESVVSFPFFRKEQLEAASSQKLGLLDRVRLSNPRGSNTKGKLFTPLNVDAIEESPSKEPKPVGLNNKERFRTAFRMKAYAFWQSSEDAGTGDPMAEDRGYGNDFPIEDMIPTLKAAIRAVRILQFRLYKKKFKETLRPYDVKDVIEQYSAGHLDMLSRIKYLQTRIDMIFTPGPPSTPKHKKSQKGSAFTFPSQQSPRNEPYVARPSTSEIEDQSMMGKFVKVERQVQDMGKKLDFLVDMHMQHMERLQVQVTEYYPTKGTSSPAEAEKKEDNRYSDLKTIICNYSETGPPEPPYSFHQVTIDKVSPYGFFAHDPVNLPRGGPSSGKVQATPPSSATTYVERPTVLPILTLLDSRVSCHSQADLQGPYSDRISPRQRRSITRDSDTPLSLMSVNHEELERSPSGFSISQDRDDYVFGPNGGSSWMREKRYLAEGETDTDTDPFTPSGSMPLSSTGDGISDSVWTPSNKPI
Procedure, shortened: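 86Rb+ flux in K+-channel-expressing cells loaded by culture in 86RbCl, then washed in EBSS. Preincubated with drug (0.01-30 μM in EBSS), then efflux stimulated by submaximal KCl (generally 7-20 mM) with drug still present. Supernatant and SDS lysate counted by Cherenkov. Percent efflux normalized to high-KCl (generally 30-135 mM) maximum. EC50 from eight-point half-log curves; mean of 2-4 determinations ± SEM.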

[7] = test system: Rattus norvegicus; test: Anticonvulsant activity in po dosed Sprague-Dawley rat assessed as inhibition of pentylenetetrazole-induced seizure treated 30 mins before PTZ challenge; type: functional, organism-based
Procedure, shortened: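 Male Sprague-Dawley rats received compound po in 0.5% methylcellulose (1 mL/kg) 30 min before PTZ 85 mg/kg sc. Latency to tonic-clonic seizure timed from PTZ injection. No seizure within 15 min scored as protected (latency 15 min). EC50 derived from latency scores.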

[8] = target: Adrenergic receptor alpha-1 (Rattus norvegicus) (UniProt P15823+P23944+P43140); test: Displacement of [3H]prazosin from adrenergic receptor 1 alpha in rat cerebral cortex at 10 uM; type: tissue-based
[9] = target: T2, Alpha-2A adrenergic receptor (Homo sapiens) (UniProt P08913); test: Displacement of radioligand from alpha 2 adrenergic receptor at 10 uM
T2 sequence (whole entry): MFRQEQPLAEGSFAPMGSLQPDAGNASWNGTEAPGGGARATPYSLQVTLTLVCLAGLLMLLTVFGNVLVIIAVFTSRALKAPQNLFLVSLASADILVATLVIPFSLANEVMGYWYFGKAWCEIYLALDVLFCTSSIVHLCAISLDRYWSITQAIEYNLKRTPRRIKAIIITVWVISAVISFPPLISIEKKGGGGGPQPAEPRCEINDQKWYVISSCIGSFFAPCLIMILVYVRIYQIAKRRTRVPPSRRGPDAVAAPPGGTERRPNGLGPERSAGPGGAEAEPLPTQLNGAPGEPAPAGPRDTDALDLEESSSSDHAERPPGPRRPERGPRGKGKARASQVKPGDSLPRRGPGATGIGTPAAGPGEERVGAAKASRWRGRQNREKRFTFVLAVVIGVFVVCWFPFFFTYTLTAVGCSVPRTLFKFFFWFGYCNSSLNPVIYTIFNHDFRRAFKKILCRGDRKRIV

[10] = target: Sodium-dependent noradrenaline transporter (Homo sapiens) (UniProt P23975); test: Binding affinity to NET at 10 uM by displacement assay
Sodium-dependent noradrenaline transporter (Homo sapiens), sequence (P23975 whole entry): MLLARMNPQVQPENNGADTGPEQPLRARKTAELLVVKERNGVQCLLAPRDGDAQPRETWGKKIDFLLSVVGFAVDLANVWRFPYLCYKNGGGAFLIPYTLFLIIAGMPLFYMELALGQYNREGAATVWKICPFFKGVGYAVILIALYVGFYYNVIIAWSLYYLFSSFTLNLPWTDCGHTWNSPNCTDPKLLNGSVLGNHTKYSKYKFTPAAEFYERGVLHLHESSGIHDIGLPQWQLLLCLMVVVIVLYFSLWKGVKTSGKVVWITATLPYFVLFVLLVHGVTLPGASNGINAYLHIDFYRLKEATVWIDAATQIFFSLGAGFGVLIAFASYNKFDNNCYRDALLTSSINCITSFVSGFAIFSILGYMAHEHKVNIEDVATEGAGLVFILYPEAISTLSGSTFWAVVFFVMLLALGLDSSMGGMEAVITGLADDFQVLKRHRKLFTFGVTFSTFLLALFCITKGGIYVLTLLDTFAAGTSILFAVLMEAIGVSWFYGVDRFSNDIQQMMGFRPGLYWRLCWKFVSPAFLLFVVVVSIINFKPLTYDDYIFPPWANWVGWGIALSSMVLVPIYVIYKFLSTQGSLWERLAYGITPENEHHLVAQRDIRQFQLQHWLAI

[11] = target: D(1A) dopamine receptor (Homo sapiens) (UniProt P21728); test: Displacement of radioligand from dopamine D1 receptor at 10 uM
D(1A) dopamine receptor (Homo sapiens), sequence (P21728 whole entry): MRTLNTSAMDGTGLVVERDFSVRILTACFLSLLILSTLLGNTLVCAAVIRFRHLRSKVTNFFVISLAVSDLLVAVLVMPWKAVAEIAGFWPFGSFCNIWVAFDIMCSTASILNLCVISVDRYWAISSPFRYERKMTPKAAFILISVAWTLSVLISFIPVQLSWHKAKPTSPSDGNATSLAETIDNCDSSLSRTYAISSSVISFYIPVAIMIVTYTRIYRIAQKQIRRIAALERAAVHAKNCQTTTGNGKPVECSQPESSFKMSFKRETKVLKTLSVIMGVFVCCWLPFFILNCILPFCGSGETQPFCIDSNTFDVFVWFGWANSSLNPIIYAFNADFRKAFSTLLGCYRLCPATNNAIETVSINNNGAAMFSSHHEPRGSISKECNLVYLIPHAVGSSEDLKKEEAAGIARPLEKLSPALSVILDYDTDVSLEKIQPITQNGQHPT

[12] = target: D(2) dopamine receptor (Homo sapiens) (UniProt P14416); test: Displacement of radioligand from dopamine D2 receptor at 10 uM
D(2) dopamine receptor (Homo sapiens), sequence (P14416 whole entry): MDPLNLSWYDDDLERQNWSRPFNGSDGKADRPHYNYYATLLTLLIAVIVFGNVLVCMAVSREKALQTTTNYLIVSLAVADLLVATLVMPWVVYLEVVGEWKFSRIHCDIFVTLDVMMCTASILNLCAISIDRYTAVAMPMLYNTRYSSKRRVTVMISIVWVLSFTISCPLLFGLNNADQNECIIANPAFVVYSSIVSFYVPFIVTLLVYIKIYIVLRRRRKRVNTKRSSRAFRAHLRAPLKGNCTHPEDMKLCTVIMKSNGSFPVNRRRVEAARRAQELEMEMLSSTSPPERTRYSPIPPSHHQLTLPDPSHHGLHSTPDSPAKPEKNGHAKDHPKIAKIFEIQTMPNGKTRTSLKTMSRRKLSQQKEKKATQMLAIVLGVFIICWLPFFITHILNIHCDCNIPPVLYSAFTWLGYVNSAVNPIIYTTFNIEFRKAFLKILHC

[13] = target: T3, Muscarinic acetylcholine receptor M1 (Homo sapiens) (UniProt P11229); test: Displacement of radioligand from muscarinic M1 receptor at 10 uM
T3 sequence (whole entry): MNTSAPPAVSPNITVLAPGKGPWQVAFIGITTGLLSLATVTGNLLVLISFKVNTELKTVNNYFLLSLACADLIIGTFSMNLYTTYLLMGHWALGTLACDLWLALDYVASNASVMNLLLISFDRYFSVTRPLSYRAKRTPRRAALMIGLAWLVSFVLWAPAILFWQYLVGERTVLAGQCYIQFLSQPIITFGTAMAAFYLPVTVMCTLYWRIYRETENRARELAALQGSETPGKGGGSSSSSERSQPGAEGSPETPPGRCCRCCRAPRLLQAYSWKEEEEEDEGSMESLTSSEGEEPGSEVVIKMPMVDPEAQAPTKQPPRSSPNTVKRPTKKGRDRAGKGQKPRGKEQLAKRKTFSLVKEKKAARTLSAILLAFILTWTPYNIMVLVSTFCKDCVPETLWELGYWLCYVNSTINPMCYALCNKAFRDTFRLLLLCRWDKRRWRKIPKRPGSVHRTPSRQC

[14] = target: T4, 5-hydroxytryptamine receptor 1A (Homo sapiens) (UniProt P08908); test: Displacement of radioligand from 5HT1A receptor at 10 uM by displacement assay
T4 sequence (whole entry): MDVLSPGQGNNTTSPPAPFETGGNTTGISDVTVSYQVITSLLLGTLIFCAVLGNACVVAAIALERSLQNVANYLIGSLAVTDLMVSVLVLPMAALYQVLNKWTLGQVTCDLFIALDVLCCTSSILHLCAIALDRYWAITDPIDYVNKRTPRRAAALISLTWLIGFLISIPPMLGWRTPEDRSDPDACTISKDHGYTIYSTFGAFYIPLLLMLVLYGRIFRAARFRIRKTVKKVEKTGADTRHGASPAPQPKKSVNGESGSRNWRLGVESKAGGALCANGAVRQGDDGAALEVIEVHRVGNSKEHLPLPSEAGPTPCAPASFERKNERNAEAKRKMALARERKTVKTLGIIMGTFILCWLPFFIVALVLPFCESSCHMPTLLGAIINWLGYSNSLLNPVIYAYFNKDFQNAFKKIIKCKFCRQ

[15] = species on record: Rattus norvegicus; test: Displacement of [3H]DTG from sigma opioid receptor in rat cerebral cortex; type: tissue-based
[16] = Binding affinity to vasopressin V1 receptor at 10 uM by displacement assay
[17] = Binding affinity to central-type benzodiazepine receptor at 10 uM by displacement assay

Substance-P receptor (Homo sapiens), sequence (P25103 whole entry): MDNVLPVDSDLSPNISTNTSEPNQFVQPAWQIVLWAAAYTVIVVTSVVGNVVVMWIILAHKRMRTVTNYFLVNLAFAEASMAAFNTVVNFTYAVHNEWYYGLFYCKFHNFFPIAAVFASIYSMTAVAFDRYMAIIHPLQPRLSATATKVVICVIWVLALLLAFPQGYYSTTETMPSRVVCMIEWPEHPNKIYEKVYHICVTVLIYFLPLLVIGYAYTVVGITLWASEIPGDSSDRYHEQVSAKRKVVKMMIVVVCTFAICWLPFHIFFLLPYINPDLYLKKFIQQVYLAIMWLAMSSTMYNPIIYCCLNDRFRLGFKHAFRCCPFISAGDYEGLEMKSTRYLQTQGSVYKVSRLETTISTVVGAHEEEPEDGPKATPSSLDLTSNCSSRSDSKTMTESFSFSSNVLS

Row | SMILES | Activity [1] [%] | Activity [2] [%] | Activity [3] [%] | Activity [4] [%] | Activity [5] [%] | EC50 [6] [µM] | EC50 [7] [mg/kg] | Activity [8] [%] | Activity [9] [%] | Activity [10] [%] | Activity [11] [%] | Activity [12] [%] | Activity [13] [%] | Activity [14] [%] | Activity [15] [%] | Activity [16] [%] | Activity [17] [%]
1 | CC(C)OC(=O)N/N=c1\sc2cc(OC(F)(F)F)ccc2n1C | 0 | 10 | 11 | 10 | 11 | 0.095 | 2.6 | 11 | 0 | 43 | 0 | 0 | 21 | 18 | 19 | 0 | 22
2 | Cn1/c(=N/NC(=O)CC2CCCC2)sc2cc(OC(F)(F)F)ccc21 | 12 | 21 | 0 | 12 | 16 | 0.044 | 7.5 | 0 | 0 | 34 | 0 | 0 | 34 | 0 | 0 | 22 | 0
3 | Cn1/c(=N/NC(=O)CC(C)(C)C)sc2cc(OC(F)(F)F)ccc21 | 16 | 0 | 0 | 0 | 0 | 0.049 | 3.8 | 0 | 0 | 14 | 0 | 0 | 0 | 0 | 0 | 12 | 0
